Screening results as filed in PubChem BioAssay.
Many of the other results were omitted from the sample, so hits are more common in it than they were.
Ecoli tolC: growth inhibitors of E. coli tolC mutant, primary screen, strain BW25113 ΔtolC::kan, 384-well; OD615; growth inhibition, % at 10 µM (by protocol); hit rate 2.2% among 65,000;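 active = growth inhibition at or above a cutoff equal to the mean over every tested compound plus 3 SD, cut at about 60% in these data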;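 note: growth measured after 20 h incubation at 37 °C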
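Doses: one dose of 10 µM final / Material: E. coli BW25113 ΔtolC::kan, tolC deletion mutant strain / Buffer or medium: LB with kanamycin 50 µg/mL / Evaluation: percent growth inhibition / Detection: optical density read at 615 nm / Incubation: 37 °C, 20 h exposure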
MMP13 inh: human MMP13 inhibitors, primary screen, biochemical, FRET peptide cleavage; inhibition, % at 4 µM; hit rate 0.07% among 65,000; Collagenase 3 (Homo sapiens), P45452; AID 570, 2006; MMP-13 fTHP FRET cleavage, Mca fluorescence;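 active = inhibition above the mean of compound-free control plate wells plus 3 SD, cut at about 14% in these data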;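 note: 0% = DMSO wells and 100% = wells with reference MMP-13 inhibitor after basal subtraction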
E coli RNAP: E. coli RNAP inhibitors, biochemical | DNA-directed RNA polymerase subunit beta (Escherichia coli (strain K12)), P0A8V2 | inhibition, %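 (tested at 10 µM)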 | hit rate 0.2% among 62,000 | E. coli RNA polymerase, fluorescence transcription assay; in the data active = inhibition above about 20%;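 note: 0% = enzyme without compound and 100% = no enzyme blank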
E coli WT exp: growth inhibitors of wild-type E. coli, primary screen, strain BW25113, expanded library, OD600. OD600 absorbance. growth inhibition, % at 100 µM. AID 710, 2007. hit rate 0.15% among 98,000;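 active = growth inhibition above about 50% at one test dose, limit read from the data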;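 note: growth measured after 20 h incubation at 37 °C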
BAP1 inh: inhibitors of BAP1 deubiquitinase, primary screen, biochemical, Ub-AMC fluorescence, kinetic. hit rate 0.48% among 72,000. recombinant BAP1, Ub-AMC hydrolysis fluorescence kinetic; active compounds read low. Ubiquitin carboxyl-terminal hydrolase BAP1 (Homo sapiens), Q92560. calls only at 20 µM;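 active = activity remaining at or below 50% of control, provided the compound also passes the data quality filters; inactive = the rest, including low values that fail the filters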;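 note: 100% = DMSO wells rate and 0% = substrate alone blank rate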
Target sequence (Q92560 whole entry, looked up): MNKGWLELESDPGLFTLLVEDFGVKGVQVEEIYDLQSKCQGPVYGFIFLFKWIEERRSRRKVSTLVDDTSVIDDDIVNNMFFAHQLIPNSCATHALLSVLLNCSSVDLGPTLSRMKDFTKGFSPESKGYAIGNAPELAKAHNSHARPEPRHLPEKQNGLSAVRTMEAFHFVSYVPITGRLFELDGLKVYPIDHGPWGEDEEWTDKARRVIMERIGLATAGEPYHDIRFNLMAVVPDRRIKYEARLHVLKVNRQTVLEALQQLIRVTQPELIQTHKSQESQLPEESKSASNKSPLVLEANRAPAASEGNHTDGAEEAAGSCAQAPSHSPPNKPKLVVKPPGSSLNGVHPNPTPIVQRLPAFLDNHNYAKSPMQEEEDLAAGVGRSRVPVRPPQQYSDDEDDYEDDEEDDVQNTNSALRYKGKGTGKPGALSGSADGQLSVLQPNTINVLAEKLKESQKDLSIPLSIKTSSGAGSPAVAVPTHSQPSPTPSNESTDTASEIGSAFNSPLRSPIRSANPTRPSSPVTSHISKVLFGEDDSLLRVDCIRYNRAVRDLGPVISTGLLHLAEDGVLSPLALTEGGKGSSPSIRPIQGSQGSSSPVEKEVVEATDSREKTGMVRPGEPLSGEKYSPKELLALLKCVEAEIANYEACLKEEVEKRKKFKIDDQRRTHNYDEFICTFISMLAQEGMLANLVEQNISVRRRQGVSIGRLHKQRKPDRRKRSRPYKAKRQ
AP ELISA ortho: alternative complement pathway inhibitors, primary screen, biochemical, ELISA, human serum, orthogonally pooled compounds | hit rate 0.08% among 62,000 | inhibition, % at 5 µM | LPS-coated ELISA, C3 deposition; tested in compound mixtures;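 active = inhibition above 30% in each of the two pooled mixtures holding the compound, so the lower value exceeds 30%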;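 note: 0% = serum in Mg-EGTA without compound and 100% = EDTA serum blank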
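Medium: diluted human serum in Mg2+-EGTA GVB++. Assay system: human serum complement alternative pathway, C3 deposition onto LPS. Also added: Plate-bound LPS. Technique: Anti-C3 ELISA, OD 450 nm. Measure: percent inhibition. Incubation: 1 h at 37 °C. Dosing: 5 µM each compound, pools of ten, 50 µM per pool.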
The depositor's hits bear a star; i = inactive; nt = no result given.

SMILES	Ecoli tolC	MMP13 inh	E coli RNAP	E coli WT exp	BAP1 inh	AP ELISA ortho
COc1ccccc1C1CC(c2ccc(Cl)cc2)Nc2ncnn21 (centres undefined)	60*	5	-4	10	i	10
CC1=C(C(=O)OC2CCCCCC2)C(c2ccc(C)o2)C2=C(CCCC2=O)N1 (centres undefined)	100*	-12	6	-7	i	2
Cc1cc(O)c(C(C[N+](=O)[O-])c2ccc(Cl)cc2)c(=O)o1 (centres undefined)	nt	nt	nt	2	nt	nt
O=C(Oc1ccccc1)c1cc2ccccc2o1	71*	2	9	9	i	-8
Oc1ccc2c(c1)oc1cc(O)ccc12	100*	-9	2	35	nt	-14
C=CCn1c(NC(C)c2cc(Cl)ccc2O)nc2ccccc21 (centres undefined)	100*	-8	0	4	i	27
CCCCCC/C(=N\NS(C)(=O)=O)c1ccccc1	nt	nt	nt	-4	nt	nt
Cc1ccc(C)c(Cn2nnc3c(=O)[nH]c(C4CCN(C(=O)c5cccs5)CC4)nc32)c1	64*	2	4	2	i	5
COc1cc(CC(=O)NCc2ccccn2)cc(OC)c1OC	nt	nt	nt	-1	nt	nt
COc1ccc(-c2nc3oc4cc(OC)ccc4c(=O)c3c(=O)n2Cc2ccco2)cc1	95*	-6	nt	-14	i	8
O=C(Oc1c(Cl)cc(Cl)c2cccnc12)c1ccco1	nt	nt	nt	100*	nt	nt
COc1ccc([N+](=O)[O-])cc1N1C(=O)C2C3C=CC(CC3)C2C1=O (centres undefined)	nt	nt	nt	nt	i	nt
COc1cccc(-c2cc(C(=O)N3CCCc4ccccc43)no2)c1	55	-3	0	-9	i	19
Cc1ccc(C(=O)COC(=O)c2ccccc2Sc2ccc([N+](=O)[O-])cc2)cc1	nt	nt	nt	nt	i	nt
Cc1cc(=O)[nH]c(-n2nc(C)c(Oc3ccccc3O)c2C)n1	38	8	2	-15	i	1
CNC(=O)C(O)C(O)C(=O)NC (centres undefined)	nt	nt	nt	nt	i	nt
N#Cc1cn(CCOc2ccccc2F)c2ccccc12	74*	-4	nt	-5	i	-10
Cc1[nH]c(=O)[nH]c(=O)c1S(=O)(=O)N1CCN(c2ccccc2F)CC1	nt	nt	nt	0	nt	nt
COc1cccc(C2C(N3C(=O)c4ccccc4C3=O)C(=O)N2c2ccc(C)cc2C)c1 (centres undefined)	nt	nt	nt	nt	i	nt
CCn1c(C(=O)OC)cc2c1ccn2-c1ccc(F)cc1	96*	-5	0	4	i	9
CCOc1ccc(S(=O)(=O)n2cc(-c3ccc(F)cc3)c(N)n2)cc1	nt	nt	nt	-8	nt	nt
CCOc1cccc(-c2nc3cc(C)ccc3o2)c1	100*	-2	nt	0	i	10
N#CC1=C(SCC(=O)c2cc3ccccc3oc2=O)NC(=O)C(C#N)C12CCCC2 (centres undefined)	61*	-16	5	-2	i	3
Cc1ccc(-n2nc3cc(C)c(NC(=O)c4ccc(Br)cc4)cc3n2)cc1	nt	nt	nt	nt	i	nt
N#CC1=C(N)Oc2n[nH]c(-c3cccs3)c2C1c1ccsc1 (centres undefined)	98*	4	6	-2	nt	12
SMILES	Ecoli tolC	MMP13 inh	E coli RNAP	E coli WT exp	BAP1 inh	AP ELISA ortho
c1ccc(-c2nnc(-c3ccccn3)nn2)nc1	-11	-1	25*	nt	nt	7
Cc1ccc(Cl)cc1N1CCN(C(=O)c2cn(C)c(=O)c3c2c2ccccc2n3C)CC1	52	-4	-7	-6	nt	12
CCOc1ccc(S(=O)(=O)Nc2cc(Cl)ccc2O)cc1	67*	3	5	33	i	9
O=C(Nc1cccc(Cl)c1)N(CCN1CCOCC1)Cc1ccccc1F	nt	nt	nt	22	nt	nt
COc1ccc(Cl)cc1NC(=O)c1cc2n(n1)C(C(F)(F)F)CC(c1ccco1)N2 (centres undefined)	nt	nt	nt	nt	i	nt
CCCc1cc(=O)oc2cc(OCc3cccc(Cl)c3)ccc12	nt	nt	nt	nt	i	nt
c1ccc(-c2nc(N3CCCCCC3)c3ccccc3n2)nc1	100*	-11	nt	26	i	19
Cn1c(=O)[nH]c(=O)c2c1nc(SCc1ccccc1Cl)n2CCc1ccccc1	nt	nt	nt	nt	i	nt
Cc1ccc(-c2nn(-c3ccccc3)cc2CSC(=N)N)cc1	nt	nt	nt	98*	nt	nt
CC(=O)Nc1nc2ccc(N)cc2s1	nt	nt	nt	nt	i	nt
CCOC(=O)C1CCCN(c2nc3ccccc3nc2C(C#N)C(=O)OC(C)COC)C1 (centres undefined)	-4	0	21*	nt	i	18
COc1ccc(S(=O)(=O)Nc2ccc(O)c3ccccc23)cc1	9	-13	24*	nt	i	7
C=CCOC(=O)C(C#N)c1nc2ccccc2nc1N1CCN(Cc2ccccc2)CC1 (centres undefined)	100*	-3	-5	-8	i	0
COc1ccc(C2C(C(C)=O)=C(C)N=c3s/c(=C\c4ccc5c(c4)OCO5)c(=O)n32)c(OC)c1 (centres undefined)	6	3	-1	nt	nt	-5
CCc1nc2sc3ccccc3c(=O)c2c(=O)n1Cc1ccco1	91*	-5	9	3	i	0
COc1cc(C2NC(=O)NC(C)=C2C(=O)OCCC#N)ccc1O (centres undefined)	nt	nt	nt	nt	i	nt
CS(=O)(=O)Nc1cccc2cccnc12	-6	-2	9	21	i	5
Cc1cccc(OCCCCc2c(C)n[nH]c2C)c1	100*	-2	6	15	i	6
O=S(=O)(Nc1cccc2cccnc12)c1ccc(S(=O)(=O)N2CCCC2)cc1	81*	-2	4	-4	i	2
CC1CCN(S(=O)(=O)c2ccc(C(C)(C)C)cc2)CC1	nt	nt	nt	nt	i	nt
CCc1nnc(NC(=O)c2ccc(S(=O)(=O)N(CC)CC)cc2)s1	4	7	7	-14	i	-2
COC(=O)c1c(NC(=O)Cc2cccs2)sc2c1CCCC2	70*	-4	11	-14	i	-1
Cc1ccc(C2C=C(c3ccccc3OC(F)F)Nc3ncnn32)cc1 (centres undefined)	54	-49	-2	-4	i	19
COc1ccc(OCC(=O)Nc2ccc(F)cc2)cc1	nt	nt	nt	nt	i	nt
CCOC(=O)c1c(N)sc(C(=O)Nc2cc(C)ccc2C)c1C	nt	nt	nt	nt	i	nt
Cc1cc(=O)oc2c(C(=O)/C=C/c3ccccc3)c(O)ccc12	nt	nt	nt	-3	nt	nt
O=C(Nc1cccc(S(=O)(=O)c2cccc(NC(=O)C3CC3)c2)c1)C1CC1	94*	-5	10	10	i	7
CN(C(=O)c1ccncc1)C1CC(C)(C)N(O)C(C)(C)C1	-17	-6	21*	11	i	-7
